BindingDB's records for doi:10.1021/acs.jmedchem.9b01065 (Colorado State University, 2019)

How the values were obtained:
[1] = molecular target: T1, DNA topoisomerase 2-alpha (Homo sapiens, UniProt P11388); test: Inhibition of topoisomerase 2alpha in human SW620 organoids transfected with EcadPro-RFP reporter assessed as reversion of epithelial-mesenchymal transition by measuring increase in E-cadherin expression after 72 hrs by Hoechst 33342 staining based mCherryRFP reporter gene assay
Procedure, shortened: (§1)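 SW620 cells stably carrying VimPro-GFP or EcadPro-mCherry (puromycin selected) grown as organoids and dosed 72 h. Stained with 16 μM Hoechst 33342 for 1 h and imaged as 15 z-layers, 26.5 μm apart. Nuclei segmented and GFP- or mCherry-positive cells counted above background thresholds. Percent positive cells normalised to DMSO.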

[2] = molecular target: T1, DNA topoisomerase 2-alpha; test: Inhibition of topoisomerase 2alpha in human SW620 organoids transfected with VimPro-GFP reporter assessed as reversion of epithelial-mesenchymal transition by measuring reduction in vimentin expression after 72 hrs by Hoechst 33342 staining based GFP reporter gene assay; procedure, shortened: as §1

T1 sequence (P11388 whole entry): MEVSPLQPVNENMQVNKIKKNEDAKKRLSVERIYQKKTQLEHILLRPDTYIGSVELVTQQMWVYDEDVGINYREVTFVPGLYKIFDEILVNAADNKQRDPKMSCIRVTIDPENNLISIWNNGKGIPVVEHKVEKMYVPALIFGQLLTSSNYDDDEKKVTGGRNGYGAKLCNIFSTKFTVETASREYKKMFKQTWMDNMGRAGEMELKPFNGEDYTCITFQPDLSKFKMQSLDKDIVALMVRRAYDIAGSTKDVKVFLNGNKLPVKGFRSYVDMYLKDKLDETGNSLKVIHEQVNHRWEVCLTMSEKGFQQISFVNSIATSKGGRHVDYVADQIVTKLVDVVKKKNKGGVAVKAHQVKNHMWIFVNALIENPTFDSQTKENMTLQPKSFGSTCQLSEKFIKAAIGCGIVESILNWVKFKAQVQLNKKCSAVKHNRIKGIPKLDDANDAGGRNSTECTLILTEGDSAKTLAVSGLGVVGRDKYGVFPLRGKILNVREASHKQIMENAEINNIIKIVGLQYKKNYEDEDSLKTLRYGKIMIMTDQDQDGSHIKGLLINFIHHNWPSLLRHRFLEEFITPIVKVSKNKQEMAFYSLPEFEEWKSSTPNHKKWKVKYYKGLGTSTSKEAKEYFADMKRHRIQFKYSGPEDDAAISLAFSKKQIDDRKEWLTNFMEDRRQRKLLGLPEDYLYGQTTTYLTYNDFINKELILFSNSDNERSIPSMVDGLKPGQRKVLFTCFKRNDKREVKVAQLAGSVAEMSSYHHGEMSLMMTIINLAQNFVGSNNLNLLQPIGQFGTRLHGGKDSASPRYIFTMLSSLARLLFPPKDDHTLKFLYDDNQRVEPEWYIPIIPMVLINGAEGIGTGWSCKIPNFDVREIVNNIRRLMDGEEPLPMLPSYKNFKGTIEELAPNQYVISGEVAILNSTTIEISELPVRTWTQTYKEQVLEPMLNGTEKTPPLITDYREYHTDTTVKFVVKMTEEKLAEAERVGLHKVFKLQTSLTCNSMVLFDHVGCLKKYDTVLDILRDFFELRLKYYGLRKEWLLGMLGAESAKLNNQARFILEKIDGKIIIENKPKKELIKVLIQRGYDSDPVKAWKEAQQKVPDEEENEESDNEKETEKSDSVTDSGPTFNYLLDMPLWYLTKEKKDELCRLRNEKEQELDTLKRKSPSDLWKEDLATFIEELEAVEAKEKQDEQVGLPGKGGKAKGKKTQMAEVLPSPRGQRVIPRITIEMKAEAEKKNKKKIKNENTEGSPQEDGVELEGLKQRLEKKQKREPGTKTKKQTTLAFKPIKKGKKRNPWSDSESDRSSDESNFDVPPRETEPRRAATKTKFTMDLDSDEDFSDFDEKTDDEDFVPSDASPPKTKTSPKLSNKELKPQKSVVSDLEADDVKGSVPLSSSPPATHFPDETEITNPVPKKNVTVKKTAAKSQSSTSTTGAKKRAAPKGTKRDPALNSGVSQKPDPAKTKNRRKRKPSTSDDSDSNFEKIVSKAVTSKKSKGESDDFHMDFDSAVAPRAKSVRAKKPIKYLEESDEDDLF

Compound: COc1cc(NC(C)=O)c(O)c2nccc(-c3ccccc3NC(=O)c3ccccc3)c12
- EC50 [1]: 9 µM
- EC50 [2]: 4 µM

Compound: CC(C)(C)C(=O)Nc1ccc2c(-c3ccccc3)ccnc2c1O
- EC50 [1]: 3.1 µM
- EC50 [2]: 4.7 µM

Compound: CC(=O)Nc1ccc2c(-c3ccoc3)ccnc2c1O
- EC50 [1]: 3.4 µM
- EC50 [2]: 1.7 µM

Compound: CC(=O)Nc1ccc2c(-c3cc(F)ccc3O)ccnc2c1O
- EC50 [1]: 1.6 µM
- EC50 [2]: 1.2 µM

Compound: O=C(CCN1CCOCC1)Nc1ccc2c(-c3cc(F)ccc3O)ccnc2c1O
- EC50 [1]: 1.2 µM
- EC50 [2]: 1.9 µM

Compound: O=C(CCN1CCOCC1)Nc1ccc2c(-c3cc4ccccc4o3)ccnc2c1O
- EC50 [1]: 3 µM
- EC50 [2]: 2.4 µM

Compound: O=C(CN1CCOCC1)Nc1ccc2c(-c3cc4ccccc4o3)ccnc2c1O
- EC50 [1]: 3.3 µM
- EC50 [2]: 1 µM

Compound: CC(=O)Nc1ccc(-c2ccnc3c(O)c(NC(C)=O)ccc23)cc1
- EC50 [1]: 5.5 µM
- EC50 [2]: 9.5 µM

Compound: CC(=O)Nc1ccc2c(-c3cccs3)ccnc2c1O
- EC50 [1]: 1.1 µM
- EC50 [2]: 1.2 µM

Compound: CC(=O)Nc1ccc2c(-c3cc4ccccc4o3)ccnc2c1O
- EC50 [1]: 5.4 µM
- EC50 [2]: 3.5 µM
